Screening results (PubChem BioAssay)
Rin1-Abl PPI inh: blocks binding of human Rin1 to Abl; TR-FRET Rin1/Abl binding, biochemical; inhibition, % at 7.35 µM; 360,000 compounds, 0.4% hits; in the data active = inhibition above about 5%, passing the limit was not always enough
UHRF1 MBD2 ctr: blocks human UHRF1 binding to methylated DNA | Q96T88 | UHRF1 binding to methylated oligo, TR-FRET | inhibition, % at 4.4 µM | 370,000 compounds, 0.75% hits;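 also: UHRF1 SRA domain binding a hemimethylated CpG hairpin DNA probe; 0% = median of test compound wells and 100% = reference inhibitor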
Arr AP2 block: inhibitors of human beta-arrestin and AP2 interaction | inhibition, % at 10 µM | 340,000 compounds, 0.31% hits | FITC-arrestin peptide / GST-AP2 beads, flow cytometry; AP2 beta2 appendage carries R879A mutation;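 active = inhibition above a set limit, near 3 SD of compounds lacking own fluorescence, cut at about 54% in these data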;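 also: plate controls were DMSO wells for no effect and 5 µM unlabelled arrestin peptide for full effect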
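System: GST-AP2 R879A glutathione beads; medium: PBS, Tween 20 0.05%, BSA 0.1%; reagent: fluorescein-tagged arrestin peptide at 50 nM final; schedule: pre-incubation 12 min, peptide binding 1 h, room temperature; detection: flow cytometry, FL1 (488/535 nm); read-out: inhibition as reduced fluorescein signal on beads, percent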
B2AR ag: human beta-2 adrenergic receptor agonism by FAP; P07550; Am2.2-beta2AR cells, FAP receptor internalization, flow cytometry; response, % (no concentration beside the values); 340,000 compounds, 0.43% hits; AID 504454;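 active = response above a set limit, near 3 SD of response in nonfluorescent compounds, cut at about 42% in these data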
ABHD5 PLIN5 PPI: inhibitors of human ABHD5-perilipin-5 interaction; Q00G26+Q8WTS1; Split G. princeps luciferase complementation, luminescence, 4 h; inhibition, % at 4 µM; 360,000 compounds, 0.78% hits; AID 602281;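 active = inhibition above the mean inhibition across every tested compound plus 3 SD, cut at about 22% in these data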;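 also: 0% = DMSO only wells and the 100% control is not disclosed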
MBD2 inh: blocks human MBD2 binding to methylated DNA. TR-FRET, MBD2 binding to methylated oligonucleotide. inhibition, % at 4.4 µM. 370,000 compounds, 0.31% hits. AID 686964; in the data active = inhibition above about 13%
UHRF1 DNA bind: counter-screen for MBD2 inhibitors: human UHRF1 methylated DNA binding inhibitors; shares compounds with MBD2 inh; UHRF1 binding to methylated oligonucleotide, TR-FRET; inhibition, % at 4.4 µM; 1,000 compounds, 25% hits;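 also: UHRF1 SRA domain binding a labeled hemimethylated CpG hairpin DNA; 0% = vehicle only and 100% = reference inhibitor with vehicle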
MBD2 DBD conf: MBD2-DBD methyl-DNA binding inhibition, TR-FRET confirmation | shares compounds with MBD2 inh | TR-FRET MBD2-DBD binding to methylated oligonucleotide | inhibition, % at 4.4 µM | 1,000 compounds, 26% hits | AID 720531; in the data active = inhibition above about 14%
The depositor's hits bear a star; . = not tested or not shown. In the library only some 2.5% were active in any assay of this set; here they are far more common. Rule as the data show it, unless noted: active = inhibition above about 21%; inactive = the rest.

SMILES | Rin1-Abl PPI inh | UHRF1 MBD2 ctr | Arr AP2 block | B2AR ag | ABHD5 PLIN5 PPI | MBD2 inh | UHRF1 DNA bind | MBD2 DBD conf
CC(C)C[C@H](NC(C)(C)C(=O)NC1CCCCC1)C(=O)NCC(c1ccccc1)c1ccccc1 | . | 1 | . | . | . | 21* | 1 | 2
COC(=O)C1CN(Cc2cn(Cc3ccc(C)cc3)nn2)CCS(=O)(=O)N1Cc1ccc(Cl)cc1 (stereo not drawn) | . | 15 | . | . | . | 6 | . | .
Cc1nn(Cc2ccc(Cl)cc2)c(C)c1NC(=O)CSc1nc2c(c(C(F)(F)F)n1)CCc1ccccc1-2 | 0 | 4 | 4 | 3 | 3 | 2 | . | .
N#Cc1nc(-c2ccco2)oc1NCc1cccnc1 | -1 | -4 | 8 | -13 | -10 | -4 | . | .
O=C1NC(=S)NC1=Cc1ccco1 | 5 | 61* | 5 | 1 | 14 | 21* | 19 | 4
O=C(OCc1cc(=O)n2c(n1)sc1ccccc12)c1cccc(O)c1 | 3 | 16 | 10 | -10 | 1 | 13* | 21* | 18*
Cc1ccc(CNC(=O)OC(C)(C)C)c(/C=C/S(=O)(=O)NCc2ccc(F)cc2)c1 | . | -1 | . | . | . | 2 | . | .
CC(C)(C)CC(=O)NC(=S)Nc1ccccc1C(F)(F)F | -1 | 23* | 11 | 9 | -5 | 16* | 11 | 4
CCOc1ccc(C(=O)N2CCN(CC(=O)N3CCCC3)CC2)cc1OCC | 0 | 22* | -4 | -7 | -3 | 16* | 5 | 1
O=C(O)c1cccc(-n2cccc2/C=C\[N+](=O)[O-])c1 | 2 | 58* | 8 | -2 | 9 | 17* | 26* | 3
Cc1c(N=Nc2ccc(O)cc2)c(=O)n(-c2ccccc2)n1C | 0 | 0 | 4 | -4 | 0 | 1 | . | .
CC(C)(C(=O)N[C@H](CO)c1ccccc1)C(=O)N[C@H](CO)c1ccccc1 | 3 | -1 | -3 | 1 | -1 | 1 | . | .
O=C1Nc2ccccc2C1Cc1ccccc1 (stereo not drawn) | -2 | 0 | 18 | 4 | 4 | -6 | . | .
COc1cc(/C=C2\CCc3c2nc2ccccc2c3C(=O)O)cc(OC)c1OC | 2 | 48* | 13 | 12 | -2 | 26* | 34* | 14*
CN(Cc1ccc(Cl)c(Cl)c1)C(=O)C1CC(=O)N(c2ccc3c(c2)OCCO3)C1 (stereo not drawn) | -3 | 2 | . | . | 0 | 3 | . | .
O=C1C=C(c2ccc(C(=O)O)cc2)C[C@@H](c2ccc3c(c2)OCO3)C1 | 6 | 17 | 3 | 13 | -4 | 16* | 14 | 8
COc1ccc(Cc2nnc(NC(=O)CS(=O)(=O)c3ccc(C)cc3)s2)cc1OC | -4 | -2 | -9 | -1 | -1 | 22* | 8 | 1
O=C(CCc1ccccc1)N[C@H]1[C@H](OC(=O)c2cnccn2)CCC[C@@]12C(=O)N(Cc1ccccc1)c1ccccc12 | . | -2 | . | . | . | 0 | . | .
Cc1c[n+]([O-])n(-c2ccc(C(=O)O)cc2)n1 | 2 | 21 | 26 | -1 | 3 | 15* | 10 | 6
CCOC(=O)N1CCN(C(=O)c2ccc(C#CC3(O)CCCCC3)cc2)CC1 | 0 | 26* | -2 | 1 | -3 | 15* | 11 | 1
COC(=O)C1CN(Cc2ccc(OC)cc2)CCS(=O)(=O)N1Cc1cn(Cc2ccc(Cl)cc2)nn1 (stereo not drawn) | . | 15 | . | . | . | 2 | . | .
O=C(CC(Nc1cccc(Cl)c1Cl)C(=O)OCC(=O)c1cccs1)c1ccccc1 (stereo not drawn) | -2 | 0 | 4 | 2 | 14 | -2 | . | .
CC1(C(=O)NS(=O)(=O)c2ccc(F)cc2F)CCN1C(=O)CCc1ccc(Cl)cc1Cl (stereo not drawn) | -2 | 17 | . | . | 0 | 26* | 8 | 1
Nc1ncnc2oc(-c3ccco3)c(-c3ccco3)c12 | 1 | 92* | 24 | 16 | 19 | 81* | 53* | 39*
CCCN(C(=O)c1cc2c(s1)CCC2)c1c(N)n(Cc2ccccc2)c(=O)[nH]c1=O | 2 | 11 | 4 | -1 | -3 | 13* | 14 | 18*
CCCCc1ccc(-c2noc(CCC(=O)NCC)n2)cc1 | . | -2 | . | . | . | -10 | . | .
